PGC1a acetyl up = raises PGC1a acetylation signal in U2OS cells; U2OS PGC1a acetylation AlphaScreen, overnight; activation, % at 15.6 µM; hit rate 0.21% among 350,000;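 active = every replicate reaching activation of at least 50%, whatever the mean replicate activation; inconclusive = replicates that disagree or another doubt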;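 note: hits raise the AlphaScreen acetylation signal above neutral controls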
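Test system: U2OS cells expressing flag-PGC1a plus GCN5; Amount: 7000 U2OS cells per well; Compound: single test concentration per compound; Incubation: compound overnight at 37 °C, each detection step 1 h RT; Signal: AlphaScreen lysate read.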
G6PC hep suppr = PGC-1a acetylation activator altering hepatocyte G6PC expression. shares compounds with PGC1a acetyl up. primary mouse hepatocytes, G6PC mRNA qPCR, forskolin. G6PC suppression (normalized activity, % of positive control; higher = more suppression), % at 26 µM. 240 tested, under 10 active. AID 743463;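 active = dose curves showing G6PC suppression whose half-maximal dose is at most twice the top valid dose; inconclusive = flat curves with moderate negative activity, or unreliable fits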;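 note: G6PC expression relative to GAPDH housekeeping gene as delta delta Ct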
Hep PCK1 suppr = hepatocyte PCK1 expression change via PGC-1a acetylation activation; shares compounds with PGC1a acetyl up; primary mouse hepatocytes, PCK1 mRNA qPCR, forskolin-stimulated; PCK1 expression decrease, unspecified at 26 µM; 230 tested, under 10 active;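 active = compounds lowering PCK1 expression whose fitted half-maximal concentration is at most twice the top tested dose; inconclusive = flat fit with moderate opposite-direction effect, or poor fit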;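 note: higher delta delta Ct means lower PCK1 expression so positive values indicate hits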
Hep PGC-1a down = PGC-1a acetylation activators affecting PGC-1a expression in hepatocytes; shares compounds with PGC1a acetyl up; primary mouse hepatocytes, PGC-1a mRNA qPCR, forskolin; top dose 26 µM; max activity (PGC-1a expression decrease), %; 240 tested, under 10 active;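 active = compound lowering PGC-1a expression with fitted half-maximal concentration at most twice its top tested dose; inconclusive = flat curve with moderate opposite-direction effect, or poor fit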
Large screens that a line does not name were inactive (follow-up assays come after a bar, where shown). The list is a sample of the results.

CCOc1cc(CNC2CCCC2)cc(Cl)c1OCc1ccc(F)cc1	none
Cc1cccc(N2C(=O)C(Cl)=C(N3CCOCC3)C2=O)c1	none
O=C(C[C@@H]1CC[C@@H](NC(=O)C2CCC2)[C@H](CO)O1)NCC1CC1	none
CCCc1cc(=O)oc2cc(C)cc(O)c12	none
C[C@@H]1CN([C@@H](C)CO)C(=O)CCCn2cc(nn2)CO[C@H]1CN(C)Cc1ccncc1	none
CC1C(=O)NN=C1C(=O)N/N=C\C(Br)=C\c1ccccc1 (configuration not stated)	PGC1a acetyl up 404
O=[N+]([O-])c1ccccc1-c1ccc(C(=S)N2CCN(c3ccccc3)CC2)o1	none
CCn1cc(C(=O)NCc2cccnc2)c2cc(OC)c(OC)cc2c1=O	none
Cc1cc(C)c2oc(C(=O)N(Cc3ccccc3)c3ccccn3)cc(=O)c2c1	none
O=C(COC(=O)c1ccco1)NCc1ccc2c(c1)OCO2	none
CO[C@H]1CN(C)C(=O)c2ccc(NC(=O)c3ccno3)cc2OC[C@H](C)NC[C@H]1C	none
O=C(COCc1cc(-c2ccc3c(c2)OCO3)on1)Nc1cccnc1	PGC1a acetyl up 94 | G6PC hep suppr inactive | Hep PCK1 suppr inactive | Hep PGC-1a down inconclusive
Cc1ccc2[nH]c(=O)c(CN(Cc3ccc4c(c3)OCO4)Cc3nnnn3C3CCCC3)cc2c1	PGC1a acetyl up 58 | G6PC hep suppr inactive | Hep PCK1 suppr inactive | Hep PGC-1a down inactive
COC(=O)c1cc2ccsc2n1CC(=O)Nc1cc(Cl)ccc1OC	PGC1a acetyl up 59 | G6PC hep suppr inactive | Hep PCK1 suppr inactive | Hep PGC-1a down inactive
N=c1n(Cc2ccccc2)c2ccccc2n1CC(O)COc1ccc(Cl)cc1Cl (configuration not stated)	none
COc1cccc2c1C(=O)c1c(O)c3c(c(O)c1C2=O)C[C@@](O)(C(C)=O)C[C@@H]3O[C@H]1C[C@H](N)[C@H](O)[C@H](C)O1	none
O=C(Nc1nc2ccsc2c(=O)s1)C1CCC1	none
O=C(C[C@H]1CC[C@H]2[C@@H](COC[C@@H](O)CN2C(=O)c2cc(Cl)cc(Cl)c2)O1)N1CCc2ccccc2C1	PGC1a acetyl up inconclusive | G6PC hep suppr inactive | Hep PCK1 suppr inactive | Hep PGC-1a down inactive
COc1ccc(-c2nc(C#N)c(NCc3ccco3)o2)cc1	none
CCCCCCCCCCCCS[C@H]1CS(=O)(=O)C[C@@H]1O	none
COc1cc(/C=C/c2cccc[n+]2C)ccc1OCC(=O)Nc1ccccc1	none
CCOc1ccc(N2CC(C(=O)Nc3ccc(S(=O)(=O)NCC4CCCO4)cc3)CC2=O)cc1 (configuration not stated)	none
CSc1nc(SC)c2c3c(oc2n1)COC(C)(C)C3	PGC1a acetyl up 58
O=c1c2c(nc3c(-c4ccc(Cl)cc4)c[nH]n13)CCCC2	none
C=CCn1c(SCC(=O)NCc2ccccc2)nnc1-c1ccccc1O	none
O=c1[nH]cnc2c1ccn2C1OC(CO)C(O)C1O (configuration not stated)	PGC1a acetyl up 138.1
Cc1nc2[nH]c(=O)c3c(n2n1)NC1=C(C(=O)CC(C)(C)C1)C3c1ccccc1 (configuration not stated)	none
Cc1cc(-c2ccc(Cl)cc2)n2ncnc2n1	none
COc1ccc(C(=C(CC(=O)O)C(=O)OC(C)(C)C)c2cc(OC)c(OC)c(OC)c2)cc1OC	none
C[C@@](Cc1ccc(O)c(O)c1)(NN)C(=O)O	none
O=C(NN=C1c2ccccc2-c2ccccc21)c1ccccc1Br	none
O=C(CN1CCOCC1)N[C@H]1CC[C@H](CCNC(=O)Nc2cc(F)ccc2F)O[C@H]1CO	none
Nn1cnnc1N/N=C/c1ccc(Cl)c([N+](=O)[O-])c1	none
O=C(C[C@H]1CC[C@@H](NS(=O)(=O)c2ccc(F)cc2)[C@H](CO)O1)N1CCN(c2ccccc2)CC1	none
COc1cc2nc(SCc3c(C)noc3C)n(CCC3=CCCCC3)c(=O)c2cc1OC	none
C[C@@H]1CN([C@H](C)CO)C(=O)CCCn2cc(nn2)CO[C@H]1CN(C)C(=O)Nc1ccc(C(F)(F)F)cc1	none
O=C(CCl)Nc1cc(SCC(O)CO)cc([N+](=O)[O-])c1 (configuration not stated)	none
CC1=CCC2C(=O)N(c3cccc(C(=O)NCc4ccccc4)c3)C(=O)C2C1 (configuration not stated)	none
CN1CCN(C(=O)c2sc(=S)n(-c3ccccc3)c2N)CC1	none
CN(C)CCOc1ccc(/C(=C(/CCCl)c2ccccc2)c2ccccc2)cc1	PGC1a acetyl up 108.8
CCc1nnc(NC(=O)Cc2ccc(S(=O)(=O)N3CCCCC3)cc2)s1	PGC1a acetyl up 65
COc1ccccc1C(=O)Nc1nnc(CCc2ccccc2)s1	PGC1a acetyl up 69
CCCOc1ccc(C(=O)Nc2cccnc2)cc1	PGC1a acetyl up 77 | G6PC hep suppr inactive | Hep PCK1 suppr inactive | Hep PGC-1a down inactive
Cc1ccc(CNC(=O)C2CC(c3ccc([N+](=O)[O-])cc3)=NO2)cc1 (configuration not stated)	PGC1a acetyl up 78
O=C(c1ccccc1Nc1ccc(SC(F)F)cc1)N1CCCCCC1	PGC1a acetyl up 53 | G6PC hep suppr inactive | Hep PCK1 suppr inactive | Hep PGC-1a down inactive
O=C(Cc1ccc(-n2cccc2)cc1)NCc1cccs1	PGC1a acetyl up 58
COc1ccc(CN2CCn3ncc(C(=O)Nc4ccccc4)c3C2=O)cc1	none | G6PC hep suppr inactive | Hep PCK1 suppr inactive | Hep PGC-1a down inactive
Cc1cc(S(=O)(=O)Nc2ccc3ccccc3c2)c(C)s1	PGC1a acetyl up 58.3
COCC(=O)Nc1ccc2c(c1)OC[C@@H](C)N(CCc1ccccc1)C[C@H](C)[C@H](OC)CN(C)C2=O	none
O=C(Nc1ccc([N+](=O)[O-])cn1)c1ccc(Br)o1	none
CN(C)CCCNc1cc(-c2ccccc2)nc2cc(-c3cccc(F)c3)nn12	PGC1a acetyl up inconclusive | G6PC hep suppr inactive | Hep PCK1 suppr inconclusive | Hep PGC-1a down inconclusive
O=[N+]([O-])c1ccc(S(=O)(=O)c2cccc(C(F)(F)F)c2)nc1	PGC1a acetyl up 172
O=C(Nc1ccc(-c2cn3c(n2)SCC3)cc1)c1ccc2ccccc2n1	none
CC(C)NC(=O)Nc1ccc2c(c1)C(=O)N([C@@H](C)CO)C[C@@H](C)[C@H](CN(C)Cc1ccc(C(=O)O)cc1)OCCCC[C@H](C)O2	none
COc1ccc(Cc2nc(-c3ccc(NC(=O)c4cccnc4)cc3)no2)cc1	PGC1a acetyl up 240 | G6PC hep suppr inactive | Hep PCK1 suppr inactive | Hep PGC-1a down inactive
COc1ccc(NC(=O)N(C)C[C@H]2OCc3ccccc3-c3c(n(C)c4ccccc34)C(=O)N([C@@H](C)CO)C[C@H]2C)c(OC)c1	PGC1a acetyl up 85 | G6PC hep suppr inactive | Hep PCK1 suppr inactive | Hep PGC-1a down inactive
COc1ccc(-c2nc3ccccc3c(=O)o2)cc1OC	none
COc1cccc(-c2cc(C(=O)NCCCn3ccnc3)no2)c1	PGC1a acetyl up 80
CCOC(=O)c1ccc(N2C(=O)CC(N3CCC(O)(c4ccc(Br)cc4)CC3)C2=O)cc1 (configuration not stated)	none
O=C(NN1c2ccccc2CCc2ccccc21)c1ccccc1Br	PGC1a acetyl up inconclusive | G6PC hep suppr inactive | Hep PCK1 suppr inactive | Hep PGC-1a down inactive
CC(=O)Nc1ccc(NC2=C/C(=N/S(=O)(=O)c3cccs3)c3ccccc3C2=O)cc1	none
COC(=O)C12OCC34C(CC5C(C)=C(O)C(=O)CC5(C)C3C(O)C1O)OC(=O)C(OC(=O)C=C(C)C)C24 (configuration not stated)	none
CCOC(=O)CN1C(=O)C(Sc2n[nH]c(-c3ccc(C)cc3)n2)CCc2ccccc21 (configuration not stated)	PGC1a acetyl up 59

Compound activity: PubChem BioAssay, Broad Institute
